Source: PubChem BioAssay
Rows were chosen to be rich in hits. Some 3.3% of all compounds tested hit in one or more screens of this group.
M18AAP inhibitor – PfM18AAP enzyme inhibition | inhibition, % at 7.35 µM | 290,000 tested, 1.2% active | recombinant PfM18AAP, H-Glu-NHMec fluorogenic cleavage;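 active means inhibition above the campaign mean inhibition over all tested compounds plus 3 SD, cut at about 28% in these data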
Hep lipid drop – modulators of hepatic lipid droplet formation; AML12 mouse hepatocytes, oleate lipid droplets, BODIPY imaging; inhibition, % at 6.5 µM; 240,000 tested, 0.4% active; AID 1656;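 active means lipid droplet intensity inhibited by at least 50%, with more than 500 cells counted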
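Test system: AML12 hepatocytes (mouse); reagent: oleate loading, 100 µM; dosing: one dose, 6.5 µM compound; incubation: overnight exposure; signal: fluorescence imaging, 20x objective, two fields per well; read-out basis: % inhibition of corrected integrated BODIPY droplet signal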
NRP1-CendR mod – modulators of CendR peptide binding to human neuropilin-1 | O14786 | FAM-RPARPAR peptide binding to NRP-1, fluorescence polarization | inhibition, % at 25 µM | 360,000 tested, 0.85% active;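 active means inhibition or corrected inhibition above about 18%, plus a signal ratio from 0.5 to 1.5, limit read from the data, passing the limit was not always enough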
HTR2A ag – agonists of mouse serotonin 5-HT2A receptor (HTR2A); CHO-K1 mHTR2A beta-arrestin complementation, luminescence; percent of 30 µM serotonin response; 360,000 tested, 0.66% active; activation, % at 7.6 µM;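 active means activation above a run cutoff, the mean activation of all tested compounds plus 3 SD, cut at about 14% in these data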
sPLA2-III inh – Blocks human group III sPLA2 activity; AID 743126; Q9NZ20; 370,000 tested, 0.56% active; QFRET BODIPY PC-A2 liposome hydrolysis, fluorescence; inhibition, % at 12.2 µM;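 active means inhibition above mean plus 3 SD of compounds lying within the high and low control bounds, cut at about 19% in these data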
Target sequence (Q9NZ20 whole entry, looked up): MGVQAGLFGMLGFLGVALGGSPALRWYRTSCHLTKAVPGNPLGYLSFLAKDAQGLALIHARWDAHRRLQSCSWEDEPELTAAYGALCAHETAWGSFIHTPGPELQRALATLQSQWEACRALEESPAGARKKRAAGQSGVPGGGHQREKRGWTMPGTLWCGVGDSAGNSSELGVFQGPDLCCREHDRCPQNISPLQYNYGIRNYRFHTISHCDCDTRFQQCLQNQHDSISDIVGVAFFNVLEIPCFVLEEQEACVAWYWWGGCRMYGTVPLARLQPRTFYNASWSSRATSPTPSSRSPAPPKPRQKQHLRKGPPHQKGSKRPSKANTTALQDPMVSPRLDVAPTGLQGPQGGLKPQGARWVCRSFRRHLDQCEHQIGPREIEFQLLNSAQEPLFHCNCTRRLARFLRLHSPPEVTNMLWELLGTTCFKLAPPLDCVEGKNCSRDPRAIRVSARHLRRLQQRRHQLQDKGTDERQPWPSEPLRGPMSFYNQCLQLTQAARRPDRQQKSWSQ
Arrestin-AP2 inh – blocks beta-arrestin peptide binding to AP2 adaptin; FITC-arrestin peptide / GST-AP2 beads, flow cytometry; AP2 beta2 appendage carries R879A mutation; inhibition, % at 10 µM; 340,000 tested, 0.31% active;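 active means inhibition above a set limit, near 3 SD of compounds lacking own fluorescence, cut at about 54% in these data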
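test system = AP2 appendage R879A on GSH beads | buffer or medium = PBS plus Tween 20 (0.05%) and BSA (0.1%) | incubation = 12 min plus 1 h, RT | detection = bead flow cytometry, FITC channel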
Arr-AP2 CP1 – blocks beta-arrestin peptide binding to human AP2; inhibition, % at 10 µM; 1,300 tested, 2% active; GST-AP2 beads, FITC arrestin peptide binding, flow cytometry; GST-fused beta2-adaptin appendage, R879A mutant; shares compounds with Arrestin-AP2 inh;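 active means inhibition above a set limit, roughly 3 SD of non-fluorescent compound noise, cut at about 38% in these data; inactive means inhibition at or below that limit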;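 further: loss of bead fluorescence from 50 nM FITC arrestin peptide bound to appendage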
GST-FITC bead – GST-GSH bead binding interference, counter-screen; shares compounds with Arrestin-AP2 inh; GST-fluorescein binding to GSH beads, fluorescence; inhibition, % at 10 µM; 1,300 tested, 2% active; AID 588338;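 active means inhibition above 50%, about 3 SD of the inhibition seen with non-fluorescent compounds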;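 further: fluorescein maleimide labelled GST captured on 4 micron glutathione beads; higher means more loss of bead fluorescence from quenching or blocked binding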
OPRM1 ag – OPRM1 agonism in mouse HTR2A counterscreen | shares compounds with HTR2A ag | U2OS OPRM1 beta-arrestin PathHunter, luminescence; DMSO 0%, DAMGO 9.3 µM 100% | activation, % at 9.3 µM | 2,300 tested, 5.3% active | AID 624380;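 active means mean activation above the mean of DMSO-only wells plus 3 SD, cut at about 0.5% in these data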
m5-HT2A ag conf – mouse HTR2A agonism confirmed | CHO-K1 PathHunter beta-arrestin recruitment, luminescence; DMSO 0%, 30 µM serotonin 100% | activation, % at 7.6 µM | shares compounds with HTR2A ag | 2,300 tested, 19% active;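 active means mean activation across triplicates above the hit threshold derived in the original primary screen, cut at about 15% in these data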
Large screens that a line does not name were inactive (follow-up assays come after a bar, where shown).

O=S(=O)(NCCOc1ccccc1F)c1ccc(Cl)cc1F	Arrestin-AP2 inh 60 (no result: M18AAP inhibitor, Hep lipid drop) | Arr-AP2 CP1 inactive | GST-FITC bead inactive
O=C(c1ccccc1Cl)N1CCN(c2ncccn2)CC1	none (no result: M18AAP inhibitor, Hep lipid drop)
O=C(CCN1CCN(c2ccccc2)CC1)Nc1ccc2c(c1)OCO2	none
COC(=O)[C@H]1C[C@@]2(C)c3ccccc3N(C(=O)OC(C)(C)C)[C@H]2N1C(=O)OC(C)(C)C	none (no result: M18AAP inhibitor, Hep lipid drop, NRP1-CendR mod, HTR2A ag, Arrestin-AP2 inh)
CN1CCN(c2ccccc2NC(=O)c2ccc(N3CCCC3)c([N+](=O)[O-])c2)CC1	none
O=C(Nc1cc([N+](=O)[O-])ccc1Cl)c1ccc2c(c1)OCO2	Arrestin-AP2 inh 89 | Arr-AP2 CP1 inactive | GST-FITC bead inactive
CCN1CCN(CC(O)COc2ccc(C(C)=O)cc2)CC1 (configuration not stated)	none (no result: Hep lipid drop)
CC(C)CCN1CCN(Cc2ccc(C#CC(C)(C)O)s2)CC1CCO (configuration not stated)	Arrestin-AP2 inh 62 | Arr-AP2 CP1 inactive | GST-FITC bead inactive
CC(C)c1[nH]nc2c1C(c1ccc(F)cc1)N(Cc1ccccc1)C2=O (configuration not stated)	none (no result: M18AAP inhibitor, Hep lipid drop, NRP1-CendR mod, HTR2A ag, Arrestin-AP2 inh)
CCCS(=O)(=O)NC(=O)C1(C)CCN(C(=O)c2ccc(C(F)(F)F)nc2C)C1 (configuration not stated)	none (no result: M18AAP inhibitor, Hep lipid drop, sPLA2-III inh, Arrestin-AP2 inh)
CCCC[C@H]1C2CC(OC(=O)NCCCc3ccccc3)C(C2)[C@H]2CCCCN21 (some centres not stated)	none (no result: M18AAP inhibitor, Hep lipid drop, NRP1-CendR mod, HTR2A ag, Arrestin-AP2 inh)
COc1ccc(C(=O)NC(=S)Nc2ccc(S(=O)(=O)Nc3cc(OC)nc(OC)n3)cc2)cc1	Arrestin-AP2 inh 56 | Arr-AP2 CP1 inactive | GST-FITC bead inactive
Cc1ccccc1CNC1CCC12CCC(c1ccccc1)CC2 (configuration not stated)	none (no result: M18AAP inhibitor, Hep lipid drop, NRP1-CendR mod, HTR2A ag, Arrestin-AP2 inh)
O=C(COc1ccccc1Cl)N(Cc1cccs1)C1CCS(=O)(=O)C1 (configuration not stated)	HTR2A ag 20, Arrestin-AP2 inh 58 | Arr-AP2 CP1 inactive | GST-FITC bead inactive | OPRM1 ag inactive | m5-HT2A ag conf inactive
CC(C)(C)NC(=O)/C(=C/c1ccco1)c1ccccc1	Arrestin-AP2 inh 88 (no result: Hep lipid drop) | Arr-AP2 CP1 inactive | GST-FITC bead inactive
CCOC(=O)N1CCN(C(=O)C[C@H]2C[C@@]3(C(=O)OC)C(=C[C@H](C(C)C)O[C@@H]3C3CC3)N(Cc3ccc(Cl)cc3Cl)C2=O)CC1	none (no result: M18AAP inhibitor, Hep lipid drop, NRP1-CendR mod, HTR2A ag, Arrestin-AP2 inh)
COc1ccc(N2CCN(S(=O)(=O)CCNC(=O)/C=C/c3ccc4c(c3)OCO4)CC2)cc1	Arrestin-AP2 inh 63 (no result: M18AAP inhibitor, Hep lipid drop) | Arr-AP2 CP1 inactive | GST-FITC bead inactive
O=C(O)COc1c(-c2ccccc2)oc2ccccc2c1=O	none
CC(C)(C)C(=O)NCc1ccc(C(=O)CSc2nnc(-c3ccncc3)n2C2CC2)s1	HTR2A ag 16, Arrestin-AP2 inh 62 (no result: M18AAP inhibitor, Hep lipid drop) | Arr-AP2 CP1 inactive | GST-FITC bead inactive | OPRM1 ag inactive | m5-HT2A ag conf inactive
COc1ccc(Nc2ncccc2C(=O)NCc2ccccc2)cc1	Arrestin-AP2 inh 58 | Arr-AP2 CP1 inactive | GST-FITC bead inactive
COC(=O)c1c(N)[nH]c(C(=O)c2ccccc2)c1-c1ccccc1Br	none (no result: M18AAP inhibitor, Hep lipid drop, Arrestin-AP2 inh)
C[C@@H]1C2CC(C/C2=N\NC(=O)c2ccncc2)C1(C)C (some centres not stated)	none
CC(C)C(=O)NC(c1cccs1)c1cc([N+](=O)[O-])c2cccnc2c1O (configuration not stated)	none (no result: sPLA2-III inh)
O=C(NN1C(=O)c2ccccc2NC1c1ccc([N+](=O)[O-])o1)c1ccc([N+](=O)[O-])cc1 (configuration not stated)	none
Cn1c(Cl)c(/C=N/OC(=O)c2ccccc2Cl)c2ccccc21	Arrestin-AP2 inh 54 | Arr-AP2 CP1 inactive | GST-FITC bead inactive
CCn1c(=O)n(CC)c2cc(N3CCCC3)c(NC(=O)c3ccc(C)c([N+](=O)[O-])c3)cc21	M18AAP inhibitor 29, Arrestin-AP2 inh 70 | Arr-AP2 CP1 inactive | GST-FITC bead inactive
COCCn1c(SCC(=O)N2CCCC2)nnc1C(C)C	none (no result: Hep lipid drop)
COc1ccc(OC)c(NC(=O)COc2coc(CN3CCc4ccccc43)cc2=O)c1	none (no result: M18AAP inhibitor, Hep lipid drop)
Cc1cc(NC(=O)c2ccc(N3CCCC3)c([N+](=O)[O-])c2)no1	Arrestin-AP2 inh 98 | Arr-AP2 CP1 inactive | GST-FITC bead inactive
CCCCOc1ccc(C(=O)NCC(=O)NC2CCN(Cc3ccccc3)CC2)cc1	none
CCn1c(=O)n(CC)c2cc(N3CCCC3)c(NC(=O)c3cccc(Cl)c3)cc21	M18AAP inhibitor 32 | Arr-AP2 CP1 inactive | GST-FITC bead inactive
Cc1cccc(C)c1NC(=O)CN(C)C(=O)c1ccc(NS(=O)(=O)c2ccc3[nH]c(=O)[nH]c3c2)cc1	none (no result: M18AAP inhibitor, Hep lipid drop)
CCN(CC)C(=O)CN1C(=O)C2CCCCN2C(=O)c2ccccc21 (configuration not stated)	none (no result: M18AAP inhibitor, Hep lipid drop, NRP1-CendR mod, HTR2A ag, Arrestin-AP2 inh)
CCOc1ccc(C2Nc3ccccc3NC3=C2C(=O)CC(C)(C)C3)cc1OC (configuration not stated)	none
Cc1cc2cc(NC(=O)c3ccco3)ccc2[nH]1	Arrestin-AP2 inh 100 | Arr-AP2 CP1 inactive | GST-FITC bead inactive
Cc1ccc2[nH]c(=O)c3cc(C(=O)N(C)c4ccc(C)c(C)c4)sc3c2c1	Arrestin-AP2 inh 58 | Arr-AP2 CP1 inactive | GST-FITC bead inactive
Clc1ccccc1CN1CCN(c2ncccn2)CC1	HTR2A ag 28, Arrestin-AP2 inh 58 | Arr-AP2 CP1 inactive | GST-FITC bead inactive | OPRM1 ag inactive | m5-HT2A ag conf 98
C#CCNC(=O)C[C@H]1C[C@@]2(C(=O)OC)C(=C[C@H](C(C)C)O[C@@H]2C2CC2)N(Cc2ccc(Cl)cc2Cl)C1=O	none (no result: M18AAP inhibitor, Hep lipid drop, NRP1-CendR mod, HTR2A ag, Arrestin-AP2 inh)
